Measurements from ChEMBL document CHEMBL4732078 (Eur J Med Chem, 2021).
Activity calls are given as the source filed them. No cut-off for these calls is given here.

Columns and labels:
[1] = system: SJRH30; assay: Antiproliferative activity against human Rh30 cells assessed as reduction in cell viability after 72 hrs by sulforhodamine B assay; type: functional, cell-based; settings: SJRH30, 72 h
Method in brief: (§1)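 SRB assay. Exponentially growing cells seeded at 3000–5000/well, compounds added serially diluted after 24 h, cultured 72 h. Cells fixed with 10% TCA, stained with SRB, dye dissolved in 10 mM Tris-HCl, absorbance read at 560 nm. Inhibition = (ODcontrol − ODtreated)/ODcontrol × 100%. IC50 is the mean of at least three independent tests.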

[2] = system: RAF proto-oncogene serine/threonine-protein kinase (Homo sapiens), P04049 [Y340D,Y341D]; assay: Inhibition of human recombinant c-Raf Y340D/Y341D mutant (306 to end residues) using inactive MEK1 as substrate at 10 uM incubated for 40 mins in presence of [gamma33P-ATP] by radiometric scintillation counting analysis
RAF proto-oncogene serine/threonine-protein kinase (Homo sapiens), P04049 [Y340D,Y341D], sequence (P04049 whole entry Y340D/Y341D, canonical isoform): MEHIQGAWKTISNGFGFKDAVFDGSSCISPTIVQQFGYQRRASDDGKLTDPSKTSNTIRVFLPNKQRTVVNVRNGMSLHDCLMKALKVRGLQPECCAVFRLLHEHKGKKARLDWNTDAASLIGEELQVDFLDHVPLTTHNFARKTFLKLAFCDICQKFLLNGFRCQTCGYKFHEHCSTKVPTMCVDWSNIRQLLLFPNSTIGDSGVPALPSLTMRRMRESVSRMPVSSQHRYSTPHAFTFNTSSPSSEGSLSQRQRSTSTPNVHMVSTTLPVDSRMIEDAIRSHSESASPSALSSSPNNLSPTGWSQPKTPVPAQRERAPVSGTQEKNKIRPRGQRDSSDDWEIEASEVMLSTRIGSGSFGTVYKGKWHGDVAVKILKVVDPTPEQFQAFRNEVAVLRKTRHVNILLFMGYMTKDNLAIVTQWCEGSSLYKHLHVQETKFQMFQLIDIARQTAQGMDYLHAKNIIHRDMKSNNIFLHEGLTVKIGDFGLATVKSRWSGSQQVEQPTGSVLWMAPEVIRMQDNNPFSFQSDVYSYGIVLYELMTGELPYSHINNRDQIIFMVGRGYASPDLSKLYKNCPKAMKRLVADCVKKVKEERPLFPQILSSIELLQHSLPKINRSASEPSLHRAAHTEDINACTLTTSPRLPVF

[3] = target: T1, Phosphatidylinositol 4,5-bisphosphate 3-kinase catalytic subunit alpha isoform (Homo sapiens, UniProt P42336); assay: Inhibition of PI3Kalpha (unknown origin) transfected in human Rh30 cells assessed as reduction in AKT phosphorylation at Ser473 at 14 nM by western blot analysis; type: cell-based
T1 sequence (P42336 whole entry, canonical isoform): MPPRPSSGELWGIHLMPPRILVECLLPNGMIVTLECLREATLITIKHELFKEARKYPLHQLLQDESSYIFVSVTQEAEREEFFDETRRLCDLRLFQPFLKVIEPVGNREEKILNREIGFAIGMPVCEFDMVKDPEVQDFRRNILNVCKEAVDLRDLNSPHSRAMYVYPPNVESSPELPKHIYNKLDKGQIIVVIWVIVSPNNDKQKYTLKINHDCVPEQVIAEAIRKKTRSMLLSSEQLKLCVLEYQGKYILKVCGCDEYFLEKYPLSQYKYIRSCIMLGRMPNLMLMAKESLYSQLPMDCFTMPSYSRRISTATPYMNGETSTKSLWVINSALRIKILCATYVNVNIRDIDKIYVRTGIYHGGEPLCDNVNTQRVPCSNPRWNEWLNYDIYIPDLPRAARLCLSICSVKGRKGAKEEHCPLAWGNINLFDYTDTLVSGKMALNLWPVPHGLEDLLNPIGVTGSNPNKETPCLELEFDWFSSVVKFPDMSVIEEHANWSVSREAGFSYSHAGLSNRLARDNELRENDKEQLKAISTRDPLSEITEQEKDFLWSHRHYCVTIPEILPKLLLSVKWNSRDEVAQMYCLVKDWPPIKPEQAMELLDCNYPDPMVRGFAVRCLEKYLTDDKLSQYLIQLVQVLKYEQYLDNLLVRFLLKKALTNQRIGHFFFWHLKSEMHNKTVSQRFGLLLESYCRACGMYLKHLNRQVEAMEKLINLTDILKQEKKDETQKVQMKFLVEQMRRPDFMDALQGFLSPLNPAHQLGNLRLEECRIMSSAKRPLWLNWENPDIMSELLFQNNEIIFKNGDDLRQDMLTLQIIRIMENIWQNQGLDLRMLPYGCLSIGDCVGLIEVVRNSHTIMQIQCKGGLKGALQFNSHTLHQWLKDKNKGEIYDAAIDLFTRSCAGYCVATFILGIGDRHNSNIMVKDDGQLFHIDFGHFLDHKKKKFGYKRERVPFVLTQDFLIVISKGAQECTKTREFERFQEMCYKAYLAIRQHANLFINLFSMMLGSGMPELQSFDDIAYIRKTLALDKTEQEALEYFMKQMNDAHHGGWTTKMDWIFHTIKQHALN
Method in brief: (§2)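 Rh30 cells ectopically expressing membrane-anchored, N-terminally myristoylated, constitutively active p110α, β, γ or δ. Akt phosphorylation assessed by Western blot; lysates made in RIPA buffer, equal protein heated at 95 °C for 10 min in SDS loading buffer.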

[4] = target: T1, Phosphatidylinositol 4,5-bisphosphate 3-kinase catalytic subunit alpha isoform; assay: Inhibition of PI3Kalpha in human U87MG cells assessed as reduction in rhIGF1-stimulated AKT phosphorylation at Ser473 treated for 1 hr followed by incubation with IGF1 for 10 mins by western blot analysis; type: cell-based; settings: U-87 MG, dose 0.01-1 µM, time 70.0 min
Method in brief: (§3)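 U87MG or Rh30 cells held 24 h in serum-free medium, exposed to compound for 1 h, then stimulated with 50 ng/ml IGF-I for 10 min. Lysates blotted for Akt, pAkt T308 and pAkt S473.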

[5] = target: T1, Phosphatidylinositol 4,5-bisphosphate 3-kinase catalytic subunit alpha isoform; assay: Inhibition of PI3Kalpha in human U87MG cells assessed as reduction in rhIGF1-stimulated AKT phosphorylation at Thr308 treated for 1 hr followed by incubation with IGF1 for 10 mins by western blot analysis; type: cell-based; settings: U-87 MG, dose 0.01-1 µM, time 70.0 min; method in brief: as §3
[6] = system: BT-474; assay: Antiproliferative activity against human BT-474 cells assessed as reduction in cell viability after 72 hrs by sulforhodamine B assay; type: functional, cell-based; settings: BT-474, 72 h; method in brief: as §1
[7] = system: T47D; assay: Antiproliferative activity against human T47D cells assessed as reduction in cell viability after 72 hrs by sulforhodamine B assay; type: functional, cell-based; method in brief: as §1
[8] = system: HCC1954; assay: Antiproliferative activity against human HCC1954 cells assessed as reduction in cell viability after 72 hrs by sulforhodamine B assay; type: functional, cell-based; settings: HCC1954, 72 h; method in brief: as §1
[9] = system: SK-BR-3; assay: Antiproliferative activity against human SK-BR-3 cells assessed as reduction in cell viability after 72 hrs by sulforhodamine B assay; type: functional, cell-based; settings: SK-BR-3, 72 h; method in brief: as §1
[10] = system: Mus musculus; assay: In vivo inhibition of PI3Kalpha in BALB/cA nude mouse xenografted with human SK-OV-3 cells assessed as reduction in AKT phosphorylation at Ser473 residue in tumor at 5 mg/kg, po measured after 2 hrs by Western blot analysis; type: functional, organism-based
Method in brief: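 Nude mice carrying SKOV-3 xenografts of 200 mm³ got a single oral 5 mg/kg dose. Tumors were collected at 0, 2, 4 or 8 h, homogenized, and pAkt S473 probed by Western blot.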

[11] = Metabolic stability in human hepatocytes assessed as half life; type: ADME, cell-based, Hepatocyte
[12] = Metabolic stability in cynomolgus monkey hepatocytes assessed as half life; type: ADME, cell-based, Macaca fascicularis, Hepatocyte
[13] = Metabolic stability in rat hepatocytes assessed as half life; type: ADME, cell-based, Hepatocyte
[14] = Metabolic stability in mouse hepatocytes assessed as half life; type: ADME, cell-based, Hepatocyte
[15] = Metabolic stability in human hepatocytes assessed as intrinsic clearance; type: ADME, cell-based, Hepatocyte; settings: read-out: CLH
[16] = target: T1, Phosphatidylinositol 4,5-bisphosphate 3-kinase catalytic subunit alpha isoform; assay: Inhibition of PI3Kalpha (unknown origin) transfected in human Rh30 cells assessed as reduction in AKT phosphorylation at Thr308 residue at 14 nM by western blot analysis; type: cell-based; method in brief: as §2
[17] = target: Phosphatidylinositol 4,5-bisphosphate 3-kinase catalytic subunit beta isoform (Homo sapiens) (UniProt P42338); assay: Inhibition of PI3Kbeta (unknown origin) transfected in human Rh30 cells assessed as reduction in AKT phosphorylation at Thr308 residue at 10XIC50 by western blot analysis; type: cell-based; method in brief: as §2
[18] = target: Phosphatidylinositol 4,5-bisphosphate 3-kinase catalytic subunit gamma isoform (Homo sapiens) (UniProt P48736); assay: Inhibition of PI3Kgamma (unknown origin) transfected in human Rh30 cells assessed as reduction in AKT phosphorylation at Thr308 residue at 10XIC50 by western blot analysis; type: cell-based; method in brief: as §2
[19] = target: Phosphatidylinositol 4,5-bisphosphate 3-kinase catalytic subunit delta isoform (Homo sapiens) (UniProt O00329); assay: Inhibition of PI3Kdelta (unknown origin) transfected in human Rh30 cells assessed as reduction in AKT phosphorylation at Thr308 residue at 10XIC50 by western blot analysis; type: cell-based; method in brief: as §2
Phosphatidylinositol 4,5-bisphosphate 3-kinase catalytic subunit delta isoform (Homo sapiens), sequence (O00329 whole entry, canonical isoform): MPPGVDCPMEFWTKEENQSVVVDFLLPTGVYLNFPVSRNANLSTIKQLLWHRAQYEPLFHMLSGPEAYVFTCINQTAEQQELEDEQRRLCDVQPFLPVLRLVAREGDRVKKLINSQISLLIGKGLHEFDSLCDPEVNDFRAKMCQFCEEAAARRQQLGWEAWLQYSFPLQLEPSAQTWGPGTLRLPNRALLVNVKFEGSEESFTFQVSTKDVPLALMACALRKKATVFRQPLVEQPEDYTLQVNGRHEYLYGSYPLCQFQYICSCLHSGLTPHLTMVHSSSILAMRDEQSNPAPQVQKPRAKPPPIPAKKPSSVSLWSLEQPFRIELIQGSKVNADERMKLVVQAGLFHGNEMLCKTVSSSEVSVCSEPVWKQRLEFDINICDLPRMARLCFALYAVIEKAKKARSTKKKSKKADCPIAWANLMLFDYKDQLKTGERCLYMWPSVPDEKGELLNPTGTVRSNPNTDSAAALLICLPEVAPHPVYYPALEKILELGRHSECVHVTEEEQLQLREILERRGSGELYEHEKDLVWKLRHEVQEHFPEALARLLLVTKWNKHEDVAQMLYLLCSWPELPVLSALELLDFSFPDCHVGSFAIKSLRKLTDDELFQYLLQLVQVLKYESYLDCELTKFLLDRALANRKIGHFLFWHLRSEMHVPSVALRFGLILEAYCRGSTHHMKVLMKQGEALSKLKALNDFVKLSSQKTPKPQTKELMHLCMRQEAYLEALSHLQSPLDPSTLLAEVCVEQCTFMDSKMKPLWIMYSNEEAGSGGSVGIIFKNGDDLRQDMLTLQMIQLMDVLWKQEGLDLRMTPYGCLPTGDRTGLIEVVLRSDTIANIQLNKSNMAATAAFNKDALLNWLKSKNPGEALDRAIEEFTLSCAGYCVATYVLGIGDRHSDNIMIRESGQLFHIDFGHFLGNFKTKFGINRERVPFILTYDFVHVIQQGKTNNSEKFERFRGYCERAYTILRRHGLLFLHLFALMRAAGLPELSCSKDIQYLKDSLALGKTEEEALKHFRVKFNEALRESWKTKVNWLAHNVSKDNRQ

[20] = target: CYP450 (isoform not stated) (Homo sapiens, UniProt P04798+P05177+P05181+P08684+P10632+P10635+P11509+P11712+P13584+P20813+P20815+P20853+P24462+P24903+P33260+P33261+P51589+P78329+P98187+Q02928+Q08477+Q16678+Q16696+Q5TCH4+Q6VVX0+Q7Z449+Q8TAV3+Q96SQ9+Q9HB55); assay: Inhibition of CYP450 (unknown origin); type: ADME, protein assay
[21] = target: Voltage-gated inwardly rectifying potassium channel KCNH2 (Homo sapiens, UniProt Q12809); assay: Inhibition of human ERG expressed in CHO cells at holding potential of -80 mV by patch clamp assay; type: cell-based
Voltage-gated inwardly rectifying potassium channel KCNH2, sequence (Q12809 whole entry): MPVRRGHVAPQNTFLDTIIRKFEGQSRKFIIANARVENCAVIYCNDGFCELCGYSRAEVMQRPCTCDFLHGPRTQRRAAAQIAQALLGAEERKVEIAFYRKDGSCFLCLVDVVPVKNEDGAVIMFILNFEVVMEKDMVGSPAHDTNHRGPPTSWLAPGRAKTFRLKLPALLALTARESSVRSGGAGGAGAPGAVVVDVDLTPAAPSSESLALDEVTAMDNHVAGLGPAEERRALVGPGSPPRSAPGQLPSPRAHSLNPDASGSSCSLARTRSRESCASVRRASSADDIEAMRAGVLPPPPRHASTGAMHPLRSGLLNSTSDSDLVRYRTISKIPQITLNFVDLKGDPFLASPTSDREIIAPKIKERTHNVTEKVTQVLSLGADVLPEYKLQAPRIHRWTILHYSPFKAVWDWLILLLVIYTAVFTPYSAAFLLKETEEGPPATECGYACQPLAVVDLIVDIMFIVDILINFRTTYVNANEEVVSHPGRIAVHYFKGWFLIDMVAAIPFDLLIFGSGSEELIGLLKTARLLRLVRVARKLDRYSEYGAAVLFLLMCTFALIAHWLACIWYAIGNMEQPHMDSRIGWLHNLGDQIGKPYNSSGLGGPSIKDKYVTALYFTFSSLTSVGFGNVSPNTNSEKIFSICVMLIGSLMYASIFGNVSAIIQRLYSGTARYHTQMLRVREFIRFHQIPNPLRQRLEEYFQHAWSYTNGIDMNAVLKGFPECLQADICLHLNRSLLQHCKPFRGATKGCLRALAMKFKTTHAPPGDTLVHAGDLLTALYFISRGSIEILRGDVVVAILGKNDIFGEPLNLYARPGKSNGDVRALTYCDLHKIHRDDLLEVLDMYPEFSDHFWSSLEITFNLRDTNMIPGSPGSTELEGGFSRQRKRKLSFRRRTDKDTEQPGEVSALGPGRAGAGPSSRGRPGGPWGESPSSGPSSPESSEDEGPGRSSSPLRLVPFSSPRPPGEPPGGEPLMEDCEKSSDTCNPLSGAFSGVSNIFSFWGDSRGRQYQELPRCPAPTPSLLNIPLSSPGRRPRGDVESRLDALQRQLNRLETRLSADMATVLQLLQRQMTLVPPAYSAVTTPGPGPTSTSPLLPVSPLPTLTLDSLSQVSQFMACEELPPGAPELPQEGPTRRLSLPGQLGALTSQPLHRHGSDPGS
Method in brief: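 Patch clamp on CHO cells stably expressing hERG, at room temperature. External solution (mM): 145 NaCl, 5 KCl, 2 CaCl2, 1 MgCl2, 10 HEPES, 10 glucose, pH 7.4. Pipette solution: 140 KCl, 1 MgCl2, 0.1 CaCl2, 5 EGTA, 10 HEPES, pH 7.3. Pipettes 3–5 MΩ; peak hERG current amplitude measured.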

[22] = target: PI3-kinase p110-delta/p85-alpha (Homo sapiens, UniProt O00329); assay: Inhibition of human PI3K p110delta/p85alpha using PIP2 as substrate in presence of ATP measured after 30 mins by HTRF assay
PI3-kinase p110-delta/p85-alpha, sequence (P27986 whole entry): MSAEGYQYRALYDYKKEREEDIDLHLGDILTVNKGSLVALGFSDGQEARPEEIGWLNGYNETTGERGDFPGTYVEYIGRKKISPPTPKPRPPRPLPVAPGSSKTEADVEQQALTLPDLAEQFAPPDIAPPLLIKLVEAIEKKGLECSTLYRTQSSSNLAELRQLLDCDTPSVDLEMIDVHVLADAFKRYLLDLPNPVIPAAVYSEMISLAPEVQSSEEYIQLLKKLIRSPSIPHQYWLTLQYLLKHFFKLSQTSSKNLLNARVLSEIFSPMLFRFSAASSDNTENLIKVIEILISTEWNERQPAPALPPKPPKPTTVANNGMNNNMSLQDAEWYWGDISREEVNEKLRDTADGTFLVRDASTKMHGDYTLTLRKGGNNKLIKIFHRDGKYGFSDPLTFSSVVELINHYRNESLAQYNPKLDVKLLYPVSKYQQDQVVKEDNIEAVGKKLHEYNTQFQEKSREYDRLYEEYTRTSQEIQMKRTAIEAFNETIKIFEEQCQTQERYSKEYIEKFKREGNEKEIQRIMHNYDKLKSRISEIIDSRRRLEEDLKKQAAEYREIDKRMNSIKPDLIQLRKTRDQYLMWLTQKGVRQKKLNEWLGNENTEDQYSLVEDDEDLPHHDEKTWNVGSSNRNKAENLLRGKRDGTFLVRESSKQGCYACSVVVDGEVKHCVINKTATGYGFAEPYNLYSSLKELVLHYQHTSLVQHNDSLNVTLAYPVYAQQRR
PI3-kinase p110-delta/p85-alpha, sequence (O00329 whole entry): as the sequence (O00329 whole entry, canonical isoform) above

[23] = Inhibition of human PI3K p110alpha E545K mutant/p85alpha using PIP2 as substrate incubated for 30 mins in presence of ATP by HTRF assay
[24] = Inhibition of human PI3K p110alpha H1047R mutant/p85alpha using PIP2 as substrate incubated for 30 mins in presence of ATP by HTRF assay

- inhibition [2]: > 50%
- inhibition [3]: Active
- inhibition [4]: Dose-dependent effect
- inhibition [5]: Dose-dependent effect
- IC50 [6]: < 1 µM
- IC50 [7]: < 1 µM
- IC50 [8]: < 1 µM
- IC50 [9]: < 1 µM
- half-life [11]: 6.79 h
- half-life [12]: 0.717 h
- half-life [13]: 2.46 h
- half-life [14]: 1.56 h
- CLint scaled [15]: 0.183 L/h/kg
- inhibition [16]: Active
- inhibition [17]: Active
- inhibition [18]: Active
- inhibition [19]: Active
- IC50 [20]: > 30 µM
- IC50 [22]: 0.0787 µM
- IC50 [23]: 0.0171 µM
- IC50 [24]: 0.0084 µM
SMILES: COC(=O)Nc1cc(C(F)(F)F)c(-c2nc(N3CCOCC3)c3cc(CN4CCN(S(C)(=O)=O)CC4)cn3n2)cn1 [RISOVALISIB]
- IC50 [1]: 1.03 µM
- inhibition [10]: Active
- IC50 [21]: > 40 µM
